Measurements taken from the array DNA melting data of Ke et al. (doi:10.1101/2024.01.08.574731).

What was measured:
[1] = folding enthalpy; higher = less favourable; fluorescence melt of hairpins on a sequencing array, two-state fit; conditions: sodium 0.088 M
Summary of the method: (§1)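 Bootstrapped two-state fits yielded melting temperature and folding enthalpy for library hairpins. Cy3 fluorescence, with annealed Cy3 and quencher oligos, was imaged on a sequenced MiSeq flow cell in 50 mM Na-HEPES pH 8.0, 25 mM NaCl in 2.5 °C steps up to 60 °C, and normalised to pre-quench Cy3 and to control constructs. Four replicates were combined by inverse variance, and fitted temperatures were raised by 9.35 °C to match UV melts.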

[2] = melting temperature; fluorescence melt of hairpins on a sequencing array, two-state fit, raised by 9.35 °C to match UV melts; conditions: sodium 0.088 M
Summary of the method: as §1

Row | Sequence | folding enthalpy [1] | Tm [2]
1 | GGTCCTCGAAAGAGACC (((.(((....)))))) | -31.3 kcal/mol | 48.1 °C
2 | GGTCGAGAAATCGACC ((((((....)))))) | -40 kcal/mol | 66.2 °C
3 | GGTCGAGGAAACCCGACC (((((.(....).))))) | -49.6 kcal/mol | 54.1 °C
4 | GGTCGAGGAAACTCGGCC ((.((((....)))).)) | -53.9 kcal/mol | 59.5 °C
5 | GGTCGCACGAAAGTGACC (((..(((....)))))) | -18.1 kcal/mol | 49.6 °C
6 | GGTCGCGAAAGCGGTACC ((((((....)))..))) | -14.5 kcal/mol | 46.5 °C
7 | GGTCGCGGAAACGTGGCC ((.(.((....)).).)) | -48.9 kcal/mol | 53.5 °C
8 | GGTCGGAAACGACC (((((....))))) | -32.3 kcal/mol | 68 °C
9 | GGTCGGGGAAACCTGACC ((((.((....)).)))) | -37.5 kcal/mol | 57.2 °C
10 | GGTCGTGGAAACACGATC (.(((((....))))).) | -38 kcal/mol | 54 °C
11 | GGTCGTGGAAACGTGACC ((((..(....)..)))) | -20.4 kcal/mol | 46.5 °C
12 | GGTCTAACGAAAGTTACC (((..(((....)))))) | -10.2 kcal/mol | 25.5 °C
13 | GGTCTACCGAAAGGTACC (((..(((....)))))) | -11 kcal/mol | 29.1 °C
14 | GGTCTACGAAAGTAACC (((.(((....)))))) | -24 kcal/mol | 34.3 °C
15 | GGTCTAGGAAACTAGATC (.(((((....))))).) | -29.8 kcal/mol | 40.3 °C
16 | GGTCTAGGAAACTAGGCC ((.((((....)))).)) | -46.1 kcal/mol | 51.1 °C
17 | GGTCTAGGAAACTGGACC ((((.((....)).)))) | -41.6 kcal/mol | 51 °C
18 | GGTCTATCGAAAGATACC (((..(((....)))))) | -10.3 kcal/mol | 25.8 °C
19 | GGTCTCCGAAAGGAAACC (((.(((....))).))) | -29.2 kcal/mol | 45.5 °C
20 | GGTCTCCGAAAGGAACC (((.(((....)))))) | -22.4 kcal/mol | 45.2 °C
21 | GGTCTCGAAAGAGATACC ((((((....)))..))) | -15.2 kcal/mol | 38.7 °C
22 | GGTCTCGAAAGAGGTACC ((((((....)))..))) | -19.9 kcal/mol | 35 °C
23 | GGTCTCGAAAGAGTCACC ((((((....)))..))) | -14.6 kcal/mol | 31.3 °C

Row | Sequence | folding enthalpy [1] | Tm [2]
24 | GGTCTCGGAAACGAGGCC ((.((((....)))).)) | -39.3 kcal/mol | 62.2 °C
25 | GGTCTCTCGAAAGAGACC (((..(((....)))))) | -35.3 kcal/mol | 60.5 °C
26 | GGTCTGCGAAAGCAACC (((.(((....)))))) | -18.8 kcal/mol | 44.6 °C
27 | GGTCTGCGAAAGCACACC (((.(((....))).))) | -20.9 kcal/mol | 42.1 °C
28 | GGTCTGCGAAAGCATACC (((.(((....))).))) | -22.1 kcal/mol | 49.4 °C
29 | GGTCTTCGAAAGAAAACC (((.(((....))).))) | -25.7 kcal/mol | 35.2 °C
30 | GGTCTTGCGAAAGCAACC (((..(((....)))))) | -8.24 kcal/mol | 28.8 °C
31 | GGTCTTGGAAACAAGACC (((((((....))))))) | -45.2 kcal/mol | 64.2 °C
32 | GGTCTTGGAAACGAGACC (((((.(....).))))) | -37.6 kcal/mol | 51.9 °C
33 | GGTGAAGGAAACTTCACC (((((((....))))))) | -42.6 kcal/mol | 63 °C
34 | GGTGAATCGAAAGATACC (((..(((....)))))) | -16.8 kcal/mol | 29.8 °C
35 | GGTGACCCGAAAGGGACC (((..(((....)))))) | -14.5 kcal/mol | 38.1 °C
36 | GGTGACCGAAAGGTGACC (((.(((....))).))) | -42.5 kcal/mol | 54.4 °C
37 | GGTGACGAAAGTCAACC ((((((....))).))) | -19.6 kcal/mol | 56.1 °C
38 | GGTGACGAAAGTCGTACC ((((((....)))..))) | -15.6 kcal/mol | 46.2 °C
39 | GGTGACGAAAGTCTCACC ((((((....)))..))) | -15.1 kcal/mol | 40.9 °C
40 | GGTGACGAAAGTCTTACC ((((((....)))..))) | -15 kcal/mol | 35.8 °C
41 | GGTGACGGAAACGCCACC ((((.((....)).)))) | -48 kcal/mol | 54.3 °C
42 | GGTGACGGAAACGTTACC (((.(((....))).))) | -38.5 kcal/mol | 53 °C
43 | GGTGAGGGAAACCTCATC (.(((((....))))).) | -25.1 kcal/mol | 48.5 °C
44 | GGTGAGGGAAACCTCGCC ((.((((....)))).)) | -36.5 kcal/mol | 58.1 °C
45 | GGTGATGCGAAAGCAACC (((..(((....)))))) | -13.7 kcal/mol | 36.9 °C
46 | GGTGATGGAAACATTGCC ((..(((....)))..)) | -32.5 kcal/mol | 38.3 °C

Row | Sequence | folding enthalpy [1] | Tm [2]
47 | GGTGCAGGAAACCGCACC (((((.(....).))))) | -45.1 kcal/mol | 57 °C
48 | GGTGCAGGAAACTGCGTC (..((((....))))..) | -10.3 kcal/mol | 35.6 °C
49 | GGTGCCCGAAAGGGAACC (((.(((....))).))) | -35.8 kcal/mol | 65.1 °C
50 | GGTGCCGAAAGGCCACC ((((((....))).))) | -18.2 kcal/mol | 60.4 °C
51 | GGTGCCGAAAGGCCGACC ((((((....)))..))) | -14.1 kcal/mol | 41.9 °C
52 | GGTGCCGAAAGGCGACC ((((((....))).))) | -16.8 kcal/mol | 61 °C
53 | GGTGCCGAAAGGCTGACC ((((((....)))..))) | -13.9 kcal/mol | 46.8 °C
54 | GGTGCCGGAAACGACACC ((((.((....)).)))) | -44.9 kcal/mol | 54.6 °C
55 | GGTGCCGGAAACGGCGTC (..((((....))))..) | -9.71 kcal/mol | 42.2 °C
56 | GGTGCGGGAAACCACACC ((((.((....)).)))) | -54.3 kcal/mol | 51.1 °C
57 | GGTGCGGGAAACTGCACC (((((.(....).))))) | -40.6 kcal/mol | 63.1 °C
58 | GGTGCTCGAAAGAGAACC (((.(((....))).))) | -48.3 kcal/mol | 54.1 °C
59 | GGTGCTCGAAAGAGACC (((.(((....)))))) | -19.4 kcal/mol | 46.5 °C
60 | GGTGCTGGAAACAGTGCC ((..(((....)))..)) | -37.8 kcal/mol | 50.1 °C
61 | GGTGCTGGAAACGGCACC (((((.(....).))))) | -45.8 kcal/mol | 62.9 °C
62 | GGTGCTGGAAACGGCATC (.(((.(....).))).) | -25.4 kcal/mol | 44.2 °C
63 | GGTGGAGCGAAAGCTACC (((..(((....)))))) | -13.7 kcal/mol | 44.1 °C
64 | GGTGGAGGAAACTCCGCC ((.((((....)))).)) | -46 kcal/mol | 57.8 °C
65 | GGTGGCGAAAGCCCACC ((((((....))).))) | -17.5 kcal/mol | 61.7 °C
66 | GGTGGCGAAAGCCGACC ((((((....))).))) | -17.6 kcal/mol | 59.6 °C
67 | GGTGGCGAAAGCCGTACC ((((((....)))..))) | -13.3 kcal/mol | 44.7 °C
68 | GGTGGCGAAAGCCTCACC ((((((....)))..))) | -12.7 kcal/mol | 45.2 °C
